Data on 25 molecules can be found in PubChem BioAssay AID977616 (Broad Institute, 2014).

Active and inactive are the calls of the source.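 Rule for the calls: active = falling-signal curve whose AC50 is at most twice the highest valid dose tested; inconclusive = flat fit showing 30 to 70% signal loss, or poor fit; inactive = the rest, including opposite-direction effects.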

The test system of the first assay is HepG2 viability, CellTiter-Glo ATP luminescence, 72 h. As to the kind of experiment: viability loss in hepatoma cells – cell-based, CellTiter-Glo luminescence, dry powder, set 14, cytotoxicity control, dose response (AID 977616).
Conditions: not given
The essentials: (§1)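 Material: HepG2 cells, wild type / Amount: 2000 HepG2 cells per well / Times: seeding 24 h pre-dose, 72 h exposure, 37 °C, 5% CO2 / Measured by: CellTiter-Glo ATP luminescence / Medium: DMEM growth medium with 10% FBS / Dosing: compound tested at multiple concentrations (dose series)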
In general terms: In ATP-based viability assays light output follows the ATP content of the culture.
By AC50 is commonly meant the concentration at which the activity in the assay is half-maximal. Turning to `C[C@@H](O)C#Cc1ccc2c(c1)O[C@@H](CN(C)Cc1ccc(-c3ccc(Cl)cc3)cc1)[C@@H](C)CN([C@@H](C)CO)S2(=O)=O`, the AC50 is 21.6 µM.

For the molecule `C[C@@H]1CN([C@@H](C)CO)S(=O)(=O)c2ccc(C#C[C@@H](C)O)cc2O[C@H]1CN(C)Cc1ccc(-c2ccccc2)cc1`, the AC50 was 17.8 µM.

Regarding `COc1ccccc1-c1ccc(CN(C)C[C@@H]2Oc3cc(C#C[C@@H](C)O)ccc3S(=O)(=O)N([C@@H](C)CO)C[C@@H]2C)cc1`, the AC50 was 20.4 µM.

Regarding `C[C@H](O)C#Cc1ccc2c(c1)O[C@@H](CN(C)Cc1ccc(-c3ccccc3)cc1)[C@H](C)CN([C@H](C)CO)S2(=O)=O`, the AC50 was 19.2 µM.

Consider `C[C@@H](O)C#Cc1ccc2c(c1)O[C@@H](CN(C)Cc1ccc(-c3ccccc3Cl)cc1)[C@@H](C)CN([C@@H](C)CO)S2(=O)=O`, for which the AC50 was 25.9 µM.

For `C[C@@H](O)C#Cc1ccc2c(c1)O[C@H](CN(C)Cc1ccc(-c3ccccc3)cc1)[C@@H](C)CN([C@@H](C)CO)S2(=O)=O`, the AC50 was 20 µM.

As to `C[C@H](O)C#Cc1ccc2c(c1)O[C@@H](CN(C)Cc1ccc(-c3ccccc3)cc1)[C@H](C)CN([C@@H](C)CO)S2(=O)=O`, the AC50 was 19.7 µM.

As for `C[C@H](O)C#Cc1ccc2c(c1)O[C@@H](CN(C)Cc1ccc(-c3ccccc3)cc1)[C@@H](C)CN([C@@H](C)CO)S2(=O)=O`, the AC50 was > 52 µM (inactive).

On to `C[C@H]1CN([C@@H](C)CO)S(=O)(=O)c2ccc(-c3ccc(O)cc3)cc2O[C@H]1CN(C)Cc1ccc(-c2ccccc2)cc1`, for which the AC50 is > 52 µM (inactive).

`COc1cccc(-c2ccc(CN(C)C[C@@H]3Oc4cc(C#C[C@@H](C)O)ccc4S(=O)(=O)N([C@@H](C)CO)C[C@@H]3C)cc2)c1`: the AC50 was 22.5 µM.

In the case of `C[C@H](O)C#Cc1ccc2c(c1)O[C@H](CN(C)Cc1ccc(-c3ccccc3)cc1)[C@@H](C)CN([C@H](C)CO)S2(=O)=O`, the AC50 was 21.2 µM.

With `C[C@H](O)C#Cc1ccc2c(c1)O[C@H](CN(C)Cc1ccc(-c3ccccc3)cc1)[C@@H](C)CN([C@@H](C)CO)S2(=O)=O`, the AC50 is 4.56 µM.

As to `Cc1cccc(-c2ccc(CN(C)C[C@@H]3Oc4cc(C#C[C@@H](C)O)ccc4S(=O)(=O)N([C@@H](C)CO)C[C@@H]3C)cc2)c1`, the AC50 is 23.1 µM.

Regarding `COc1ccc(-c2ccc(CN(C)C[C@@H]3Oc4cc(C#C[C@@H](C)O)ccc4S(=O)(=O)N([C@@H](C)CO)C[C@@H]3C)cc2)cc1`, the AC50 was 20.2 µM.

Consider `C[C@@H](O)C#Cc1ccc2c(c1)O[C@@H](CN(C)Cc1ccc(-c3cccc(Cl)c3)cc1)[C@@H](C)CN([C@@H](C)CO)S2(=O)=O`, for which the AC50 is 25.4 µM.

Test system in the next assay: not listed separately
Described as above. The conditions noted are these: HepG2 viability, CellTiter-Glo ATP luminescence, 72 h; at 12 µM (top of the series). The method, boiled down: as §1
For `C[C@H](O)C#Cc1ccc2c(c1)O[C@@H](CN(C)Cc1ccc(-c3ccccc3)cc1)[C@@H](C)CN([C@H](C)CO)S2(=O)=O`, the activity change, negative = cytotoxicity is -7.08% (inactive).

Staying with this assay, now noted: HepG2 viability, CellTiter-Glo ATP luminescence, 72 h; at 26 µM (top of the series).
As to `C[C@@H](O)C#Cc1ccc2c(c1)O[C@@H](CN(C)S(=O)(=O)c1ccc(-c3ccccc3)cc1)[C@@H](C)CN([C@@H](C)CO)S2(=O)=O`, the activity change, negative = cytotoxicity was -8.38% (inactive).

For `C[C@@H]1CN([C@H](C)CO)S(=O)(=O)c2ccc(C#C[C@@H](C)O)cc2O[C@@H]1CN(C)Cc1ccc(-c2ccccc2)cc1`, the activity change, negative = cytotoxicity is -8.68% (inactive).

For the molecule `CO[C@H]1CN(C)C(=O)c2ccc(NC(=O)c3ccc(F)cc3)cc2OC[C@H](C)N(C(=O)c2ccc(F)cc2)C[C@@H]1C`, the activity change, negative = cytotoxicity is 11.6% (inactive).

`CNC[C@@H]1Oc2cc(Br)ccc2S(=O)(=O)N([C@@H](C)CO)C[C@@H]1C`: the activity change, negative = cytotoxicity is -25.9% (inactive).

As for `C[C@@H](O)C#Cc1ccc2c(c1)O[C@@H](CN(C)Cc1ccncc1)[C@@H](C)CN([C@@H](C)CO)S2(=O)=O`, the activity change, negative = cytotoxicity is -6.07% (inactive).

Take `C[C@H](O)C#Cc1ccc2c(c1)O[C@H](CN(C)Cc1ccc(-c3ccccc3)cc1)[C@H](C)CN([C@@H](C)CO)S2(=O)=O`: the activity change, negative = cytotoxicity was -13.4% (inactive).

`C[C@@H](O)C#Cc1ccc2c(c1)O[C@@H](CN(C)Cc1cccnc1)[C@@H](C)CN([C@@H](C)CO)S2(=O)=O`: the activity change, negative = cytotoxicity was 2.57% (inactive).

With `C[C@H](CO)N1C[C@H](C)[C@H](CN(C)Cc2ccc(-c3ccccc3)cc2)Oc2cc(C#C[C@@H](C)O)ccc2S1(=O)=O`, the activity change, negative = cytotoxicity is 0.52% (inactive).

Take `C[C@H]1CN([C@@H](C)CO)S(=O)(=O)c2ccc(Br)cc2O[C@H]1CN(C)Cc1ccc(-c2ccccc2)cc1`: the activity change, negative = cytotoxicity is 14.1% (inactive).
